In article PMC6430907 (Journal of Veterinary Internal Medicine, 2019):

System: dogs with compensated CHF caused by MMVD
Experiment: Urine output
Assay type: in vivo, dog
Method in brief: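 Crossover design in 7 male dogs with ACVIM stage C CHF from MMVD, treated in fixed order with a 2-week washout. Baseline UOP was measured at the end of a 1-h control period. […] UOP was log-transformed and analysed by linear mixed modelling (REML, least square differences).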

With NS(=O)(=O)c1cc(C(=O)O)c(NCc2ccco2)cc1Cl [FRUS, furosemide] as the compound, how does the “increase in median UOP compared to baseline at maximal effect” value (1 hour after treatment, median of 7 dogs) read?
Its value is 1246%.

What about the “change in urine output (UOP) from baseline” value (BNP 5 μg/kg SC, FRUS 2 mg/kg SC, or both, 1, 2, 3 hours, 7 dogs) of the same compound?
The value was “increased significantly”.

And the “time after treatment of maximal effect on UOP” value (furosemide 2 mg/kg SC with or without BNP 5 μg/kg SC)?
Its value is 1 h.
